ChEMBL document CHEMBL4184148 (Bioorg Med Chem Lett, 2017)

Tests used:
[1] = biological target: T1, Aurora kinase A (Homo sapiens, UniProt O14965); test: Inhibition of recombinant full length His-tagged human Aurora A expressed in baculovirus expression system by Z'LYTE assay
T1 sequence (O14965 whole entry): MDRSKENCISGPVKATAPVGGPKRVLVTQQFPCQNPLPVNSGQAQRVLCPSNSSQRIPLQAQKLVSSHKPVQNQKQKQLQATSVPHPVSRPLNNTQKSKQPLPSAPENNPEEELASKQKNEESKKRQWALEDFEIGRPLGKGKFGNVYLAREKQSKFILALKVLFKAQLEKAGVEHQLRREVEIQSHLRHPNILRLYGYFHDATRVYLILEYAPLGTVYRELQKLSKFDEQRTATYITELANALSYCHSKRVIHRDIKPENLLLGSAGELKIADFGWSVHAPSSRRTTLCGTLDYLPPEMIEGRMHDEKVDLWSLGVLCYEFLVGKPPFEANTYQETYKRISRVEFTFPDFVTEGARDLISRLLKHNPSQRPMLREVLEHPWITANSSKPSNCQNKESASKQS
In short: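 Z'LYTE biochemical kinase assay with ATP at the Km for each kinase. IC50 determined from the assay and reported ± standard error.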

[2] = tested on: HCT-116; test: Cytotoxicity against human HCT116 cells assessed as reduction in cell viability after 72 hrs by CellTiter-Glo assay; type: functional, cell-based; settings: HCT-116, 72 h
In short: (§1)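 Cells were treated across a dose-response range for 72 h, and viability was read by CellTiter-Glo luminescence. Measurements were made in triplicate and reported with standard error.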

[3] = tested on: HCT-116; test: Cytotoxicity against human HCT116 cells assessed as reduction in cell viability up to 33.3 uM after 72 hrs by CellTiter-Glo assay relative to control; type: functional
[4] = tested on: PC-3; test: Cytotoxicity against human PC3 cells assessed as reduction in cell viability up to 33.3 uM after 72 hrs by CellTiter-Glo assay relative to control; type: functional
[5] = biological target: Casein kinase II subunit alpha' (Homo sapiens) (UniProt P19784); test: Binding affinity to wild-type human full length CSNK2A2 (M1 to R350 residues) expressed in HEK293 cells at 1 uM by Kinomescan method relative to control; type: cell-based
In short: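 Run as one kinome-wide competition binding panel with each compound at a single fixed concentration. Results were plotted as a kinome-wide selectivity map.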

[6] = tested on: Epidermal growth factor receptor (Homo sapiens), P00533 [G719C]; test: Binding affinity to human partial length EGFR G719C mutant (R669 to V1011 residues) expressed in Escherichia coli BL21 at 1 uM by Kinomescan method relative to control
[7] = biological target: Mitogen-activated protein kinase 4 (Homo sapiens) (UniProt P31152); test: Binding affinity to wild-type human partial length ERK4 (M1 to L365 residues) expressed in Escherichia coli BL21 at 1 uM by Kinomescan method relative to control
[8] = biological target: MAP/microtubule affinity-regulating kinase 4 (Homo sapiens) (UniProt Q96L34); test: Binding affinity to wild-type human partial length MARK4 (K29 to G340 residues) expressed in Escherichia coli BL21 at 1 uM by Kinomescan method relative to control
[9] = biological target: Serine/threonine-protein kinase Nek6 (Homo sapiens) (UniProt Q9HC98); test: Binding affinity to wild-type human full length NEK6 (M8 to T313 residues) expressed in Escherichia coli BL21 at 1 uM by Kinomescan method relative to control
In short: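 Kinome-wide competition binding panel run by an outside provider, with each compound tested at a single concentration. Activity is read against the kinase panel.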

[10] = biological target: Rho-associated protein kinase 2 (Homo sapiens) (UniProt O75116); test: Binding affinity to wild-type human partial length ROCK2 (M1 to T431 residues) expressed in HEK293 cells at 1 uM by Kinomescan method relative to control; type: cell-based
[11] = biological target: Tyrosine-protein kinase Yes (Homo sapiens) (UniProt P07947); test: Binding affinity to wild-type human partial length YES (T257 to L543 residues) expressed in Escherichia coli BL21 at 1 uM by Kinomescan method relative to control
[12] = tested on: HEK293; test: Cytotoxicity against human HEK293 cells assessed as reduction in cell viability after 72 hrs by CellTiter-Glo assay; type: cell-based; settings: HEK293, 72 h; in short: as §1

Row | Structure (SMILES) | IC50 [1] [nM] | IC50 [2] [nM] | Activity [3] [%] | Activity [4] [%] | Activity [5] [%] | Activity [6] [%] | Activity [7] [%] | Activity [8] [%] | Activity [9] [%] | Activity [10] [%] | Activity [11] [%] | IC50 [12] [nM]
1 | C=CC(=O)Nc1ccc(C(=O)Nc2ccc(Nc3ncc4c(n3)N(C)c3ccc(C)cc3C(=O)N4C)cc2)cc1 | 44 | 845 | 50 | 50 | 100 | 99 | 85 | 52 | 98 | 100 | 90 | 
2 | CCC(=O)Nc1ccc(C(=O)Nc2ccc(Nc3ncc4c(n3)N(C)c3ccc(C)cc3C(=O)N4C)cc2)cc1 | 52 |  |  |  | 83 | 95 | 95 | 85 | 96 | 78 | 83 | 100
